Screening results as filed in PubChem BioAssay.
M5 antag = human M5 muscarinic receptor antagonists, primary screen, CHO cells, Fluo-8 calcium fluorescence; CHO-hM5 cells, ACh EC80; inhibition, % at 3 µM; actives 0.59% (n = 360,000);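 active = inhibition above a per-plate cutoff, the mean of that plate's test compounds plus 3 SD, cut at about 27% in these data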;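 also: 0% = acetylcholine EC80 with DMSO and 100% = DMSO without agonist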
Target sequence (P08912 whole entry, looked up): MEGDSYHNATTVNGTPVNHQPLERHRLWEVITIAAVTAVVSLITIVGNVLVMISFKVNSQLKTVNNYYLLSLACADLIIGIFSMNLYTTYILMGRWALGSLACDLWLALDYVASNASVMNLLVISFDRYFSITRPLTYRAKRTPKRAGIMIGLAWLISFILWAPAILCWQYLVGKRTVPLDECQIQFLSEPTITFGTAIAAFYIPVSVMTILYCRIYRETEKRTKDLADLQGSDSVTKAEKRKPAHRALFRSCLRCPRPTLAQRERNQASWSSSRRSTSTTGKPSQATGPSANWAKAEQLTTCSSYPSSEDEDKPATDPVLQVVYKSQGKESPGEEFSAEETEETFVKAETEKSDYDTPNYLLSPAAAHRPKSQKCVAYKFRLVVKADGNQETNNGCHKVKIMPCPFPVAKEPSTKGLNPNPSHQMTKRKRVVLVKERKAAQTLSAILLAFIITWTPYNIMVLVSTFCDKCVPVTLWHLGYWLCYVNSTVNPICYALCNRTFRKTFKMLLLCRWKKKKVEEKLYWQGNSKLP
CHRM5 PAM = human M5 muscarinic receptor positive allosteric modulators, primary screen, CHO-K1 cells, Fluo-8 calcium fluorescence; Muscarinic acetylcholine receptor M5 (Homo sapiens), P08912; AID 624038, 2012; activation, % at 3 µM; actives 0.3% (n = 360,000); CHO-K1 hM5, ACh EC20 PAM; 0% = ACh EC20, 100% = ACh EC100;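 active = activation above the run cutoff, the mean activation of all test compounds plus 3 SD, cut at about 18% in these data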
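System: CHO-K1 cell line with stable human muscarinic M5 receptor expression | Also added: EC20 acetylcholine as agonist stimulus | Compound: One concentration, 3 µM final (nominal) | Timing: Fluo-8 loading 80 min at 37 °C plus 30 min room temperature | Measured by: Fluo-8 calcium dye fluorescence, kinetic read | Read-out basis: % activation, ACh-normalized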
CHRM4 agonist = human M4 muscarinic receptor agonists, primary screen, CHO-K1 cells, Fluo-8 calcium fluorescence. Muscarinic acetylcholine receptor M4 (Homo sapiens), P08173. CHO-K1 hM4/Gqi5; vehicle 0%, full acetylcholine response 100%. activation, % at 3 µM. actives 0.14% (n = 360,000);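 active = activation above the run mean over all test wells plus 3 SD, cut at about 32% in these data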;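 also: peak over basal fluorescence ratio per well then scaled between controls; 0% = DMSO wells and 100% = acetylcholine at EC100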
CHRM5 agonist = human M5 muscarinic receptor agonists, primary screen, CHO-K1 cells, Fluo-8 calcium fluorescence; Muscarinic acetylcholine receptor M5 (Homo sapiens), P08912; CHO-K1 hM5 cells; 0% DMSO wells, 100% maximal acetylcholine response; activation, % at 3 µM; actives 0.19% (n = 360,000);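 active = activation above the run's mean over test compounds plus 3 SD, cut at about 23% in these data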;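 also: signal is peak over basal fluorescence ratio across the kinetic read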
M4 PAM = human M4 muscarinic receptor positive allosteric modulators, primary screen, CHO-K1 cells, Fluo-8 calcium fluorescence | Muscarinic acetylcholine receptor M4 (Homo sapiens), P08173 | actives 0.4% (n = 360,000) | activation, % at 3 µM | CHO-K1 hM4/Gqi5, ACh EC20; 0% = ACh EC20, 100% = maximal ACh | AID 624126, 2012;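 active = activation above its plate's cutoff, the mean activation of sample wells plus 3 SD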
M4 antag = human M4 muscarinic receptor antagonists, primary screen, CHO cells, Fluo-8 calcium fluorescence; CHO-hM4 cells, ACh EC80; inhibition, % at 3 µM; actives 0.73% (n = 360,000); AID 624125, 2012;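 active = inhibition above its plate's cutoff, the mean inhibition of sample wells plus 3 SD, cut at about 27% in these data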;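 also: 0% = acetylcholine EC80 with DMSO and 100% = DMSO without agonist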
The depositor's hits bear a star. This is a sample that favours compounds with a hit; in the whole collection about 1.9% have one here.

SMILES	M5 antag	CHRM5 PAM	CHRM4 agonist	CHRM5 agonist	M4 PAM	M4 antag
O=[N+]([O-])c1ccc(NC2CCN(Cc3ccccc3)CC2)c2ccncc12	8.4	-1.8	0.8	-4.1	-4.4	9.7
CCOC(=O)[C@]12Cc3cc(OC)ccc3[C@H]1N(C1CCCCC1)C(=O)c1cc(OC)ccc12	6.9	3.0	-1.7	7.7	-0.1	0.0
c1ccc2c[n+](CCCCCCCCCC[n+]3ccc4ccccc4c3)ccc2c1	2.6	-15.5	0.8	-6.7	-9.8	26.8*
CC(=O)N[C@@H]1CC[C@@]2(O)[C@H]3Cc4ccc(O)c5c4[C@@]2(CCN3CC2CC2)[C@@H]1O5	0.8	-11.5	-0.1	0.0	-6.4	-7.4
C[C@]12CC[C@H](O)CC1C(=O)CC1C2CC[C@@]2(C)C1CC[C@@H]2O (some centres undefined)	-2.8	-3.1	1.8	-5.4	3.6	-11.8
CNCC(C)c1ccccc1 (centres undefined)	-5.0	1.8	1.0	0.0	10.4	2.8
C[C@H]1CC[C@@H]2N(C1)C[C@H]1[C@@H]3C[C@H]4[C@@H](CC(=O)[C@H]5C[C@@H](O)CC[C@@]54C)[C@@H]3CC[C@H]1[C@]2(C)O	1.0	-7.7	1.1	-5.9	-18.2	84.5*
Brc1ccc2c(c1)C(OC1CN3CCC1CC3)c1ccccc1CS2 (centres undefined)	100.3*	-18.6	10.3	-1.1	-41.0	100.4*
O=[N+]([O-])/C=C/c1c(Cl)cccc1Cl	28.6*	-23.9	15.8	-3.2	-9.3	17.6
COC(=O)C1=C(c2ccc(C(C)=O)cc2)C[C@@H]2CC[C@H]1N2C(=O)NCc1ccc(C(F)(F)F)cc1	12.7	-19.3	35.6*	37.8*	-6.2	2.2
C[N+](C)(N)CCOC(=O)C(O)(c1ccccc1)C1CCCCC1 (centres undefined)	99.5*	-30.2	1.0	-20.1	-14.7	99.5*
S=C=Nc1cccc(C2(N3CCCCC3)CCCCC2)c1	27.5*	-18.8	0.6	-1.6	-14.9	24.6
